# According to ChEMBL document CHEMBL1122504, “Heterocyclic Quinones. 4. A new highly cytotoxic drug: 6,7-bis(1-aziridinyl)-5,8-quinazolinedione” (1983):
# How the values were obtained:
# [1] = system: P388; assay: Median survival time of P388 lymphocytic leukemia cell line after a dose of 20 mg/kg administered intraperitoneally on Q01Dx01 treatment schedule; format: functional, Mus musculus; details: route intraperitoneal
# In short: (§1)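 P388 leukaemia: DBA/2 mice inoculated with 10^6 cells on day 0; treatment began day 1 at the stated route and schedule. Drug was dissolved in 0.15 M NaCl saline. The read-out was median survival time (MST, days), with toxicity taken as survivors on day 5. T/C% = treated MST/control MST × 100; ≥125% is considered significant.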
# [2] = system: L1210; assay: Median survival time of L1210 cell line after a dose of 10 mg/kg administered intraperitoneally on Q01Dx02 treatment schedule; format: functional, Mus musculus; details: route intraperitoneal
# In short: (§2)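 L1210 leukaemia: DBA/2 mice inoculated ip with 10^5 cells on day 0, with ip drug in 0.15 M NaCl saline on the stated schedule. The read-out was median survival time in days, with toxicity taken as survivors on day 5. T/C% = treated MST/control MST × 100; >125% is considered significant.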
# [3] = system: L1210; assay: Median survival time of L1210 cell line after a dose of 15 mg/kg administered intraperitoneally on Q01Dx02 treatment schedule; format: functional, Mus musculus; details: route intraperitoneal; in short: as §2
# [4] = system: P388; assay: Median survival time of P388 lymphocytic leukemia cell line after a dose of 5 mg/kg administered intravenously on Q01Dx01 treatment schedule; format: functional, Mus musculus; details: route intravenous; in short: as §1
# [5] = system: P388; assay: Number of survivors of P388 lymphocytic leukemia cell line on day 5/ number of treated mice at a dose of 9 ip injection of 2.5 mg/kg on Q01Dx09 treatment schedule; 10/10; format: functional, Mus musculus; details: route intraperitoneal
# [6] = system: Sarcoma-180; assay: Number of survivors of sarcoma 180 cell line on day 5/ number of treated mice at a dose of 1 ip injection of 10 mg/kg on Q01Dx01 treatment schedule; 10/10; format: functional, Mus musculus; details: route intraperitoneal
# [7] = system: L1210; assay: MST of treated animal over control when administered at a dose of 10 mg/kg intraperitoneally on Q01Dx02 treatment schedule in L1210 cell lines; format: functional, Mus musculus; details: route intraperitoneal; in short: as §2
# [8] = system: L1210; assay: Number of survivors of L1210 cell line on day 5/ number of treated mice at a dose of 2ip injection of 10 mg/kg on Q01Dx02 treatment schedule; 10/10; format: functional, Mus musculus
# [9] = system: P388; assay: Number of survivors of P388 lymphocytic leukemia cell line on day 5/ number of treated mice at a dose of 1 i.v. injection of 5 mg/kg on Q01Dx01 treatment schedule; 10/10; format: functional, Mus musculus; details: route intravenous
# [10] = system: Salmonella typhimurium; assay: Mutagenesis test was performed at 40 uM concentration in Salmonella Typhimurium TA 98; format: functional, Salmonella enterica subsp. enterica serovar Typhimurium
# In short: (§3)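 Salmonella typhimurium his auxotrophs TA98 and TA100 were tested by liquid suspension without metabolic activation. Overnight Oxoid nutrient broth cultures were subcultured, grown 2 h, then exposed to drug for 5 h. Cells were washed, resuspended to A650 2.50, and plated in top agar (0.6% agar, 0.6% NaCl). His+ revertants per plate were counted after 48 h at 37 °C; values are means of three assays.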
# [11] = system: L1210; assay: MST of treated animal over control when administered at a dose of 5 mg/kg intraperitoneally on Q01Dx09 treatment schedule in L1210 cell lines; format: functional, Mus musculus; details: route intraperitoneal; in short: as §2
# [12] = system: P388; assay: Median survival time of P388 lymphocytic leukemia cell line after a dose of 10 mg/kg administered intraperitoneally on Q01Dx01 treatment schedule; format: functional, Mus musculus; details: route intraperitoneal; in short: as §1
# [13] = system: P388; assay: MST of treated animal over control when administered at a dose of 15 mg/kg perorally on Q01Dx07 treatment schedule; format: functional, Mus musculus; details: route oral; in short: as §1
# [14] = system: P388; assay: Number of survivors of P388 lymphocytic leukemia cell line on day 5/ number of treated mice at a dose of 5 ip injection of 5 mg/kg on Q01Dx05 treatment schedule; 10/10; format: functional, Mus musculus; details: route intraperitoneal
# [15] = system: B16; assay: MST of treated animal over control when administered at a dose of 2.5 mg/kg intraperitoneally on Q01Dx01 treatment schedule in B16 melanocarcinoma cell lines; format: functional, Mus musculus; details: route intraperitoneal
# In short: (§4)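 B16 melanocarcinoma: C57Bl/6 mice implanted sc with cell suspension on day 0; single ip dose in 0.15 M NaCl saline given on day 1. Median survival time was recorded in days, with toxicity taken as survivors on day 5. T/C% = treated MST/control MST × 100; >125% is considered significant.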
# [16] = system: P388; assay: Number of survivors of P388 lymphocytic leukemia cell line on day 5/ number of treated mice at a dose of 7po injection of 10 mg/kg on Q01Dx07 treatment schedule; 10/10; format: functional, Mus musculus
# [17] = system: B16; assay: Median survival time of […] melanocarcinoma cell line after a dose of 10 mg/kg administered intraperitoneally on Q01Dx01 treatment schedule; format: functional, Mus musculus; details: route intraperitoneal; in short: as §4
# [18] = system: P388; assay: Number of survivors of P388 lymphocytic leukemia cell line on day 5/ number of treated mice at a dose of 1 i.v. injection of 2.5 mg/kg on Q01Dx01 treatment schedule; 9/10; format: functional, Mus musculus; details: route intravenous
# [19] = system: Salmonella typhimurium; assay: Mutagenesis test was performed at 4 uM concentration in Salmonella Typhimurium TA 98; format: functional, Salmonella enterica subsp. enterica serovar Typhimurium; in short: as §3
# [20] = system: Sarcoma-180; assay: MST of treated animal over control when administered at a dose of 10 mg/kg intraperitoneally on Q01Dx01 treatment schedule in sarcoma 180 cell lines; format: functional, Mus musculus; details: route intraperitoneal
# In short: (§5)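 Sarcoma 180: Swiss mice inoculated ip with 10^6 cells on day 0, with single ip injection of drug in 0.15 M NaCl saline. Median survival time was recorded in days, with toxicity taken as survivors on day 5. T/C% = treated MST/control MST × 100; >125% is considered significant.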
# [21] = system: Sarcoma-180; assay: MST of treated animal over control when administered at a dose of 20 mg/kg intraperitoneally on Q01Dx01 treatment schedule in sarcoma 180 cell lines; format: functional, Mus musculus; details: route intraperitoneal; in short: as §5
# [22] = system: P388; assay: MST of treated animal over control when administered at a dose of 20 mg/kg perorally on Q01Dx07 treatment schedule; format: functional, Mus musculus; details: route oral; in short: as §1
# [23] = system: L1210; assay: Number of survivors of L1210 cell line on day 5/ number of treated mice at a dose of 5ip injection of 10 mg/kg on Q01Dx05 treatment schedule; 10/10; format: functional, Mus musculus
# [24] = system: Salmonella typhimurium; assay: Mutagenesis test was performed at 10 uM concentration in Salmonella Typhimurium TA 100; format: functional, Salmonella enterica subsp. enterica serovar Typhimurium; in short: as §3
# [25] = system: P388; assay: Median survival time of P388 lymphocytic leukemia cell line after a dose of 5 mg/kg administered intraperitoneally on Q01Dx05 treatment schedule; format: functional, Mus musculus; details: route intraperitoneal; in short: as §1
# [26] = system: Sarcoma-180; assay: Number of survivors of sarcoma 180 cell line on day 5/ number of treated mice at a dose of 1 ip injection of 20 mg/kg on Q01Dx01 treatment schedule; 10/10; format: functional, Mus musculus; details: route intraperitoneal
# [27] = system: Salmonella typhimurium; assay: Mutagenesis test was performed at 0.3 uM concentration in Salmonella Typhimurium TA 100; format: functional, Salmonella enterica subsp. enterica serovar Typhimurium; in short: as §3
# [28] = system: P388; assay: Median survival time of P388 lymphocytic leukemia cell line after a dose of 10 mg/kg administered intraperitoneally on Q01Dx05 treatment schedule; format: functional, Mus musculus; details: route intraperitoneal; in short: as §1
# [29] = system: B16; assay: Number of survivors of B16 melanocarcinoma cell line on day 5/ number of treated mice at a dose of 1 ip injection of 10 mg/kg on Q01Dx01 treatment schedule; 10/10; format: functional, Mus musculus; details: route intraperitoneal
# [30] = system: P388; assay: MST of treated animal over control when administered at a dose of 10 mg/kg perorally on Q01Dx07 treatment schedule; format: functional, Mus musculus; details: route oral; in short: as §1
# [31] = system: Salmonella typhimurium; assay: Mutagenesis test was performed at 0.7 uM concentration in Salmonella Typhimurium TA 98; format: functional, Salmonella enterica subsp. enterica serovar Typhimurium; in short: as §3
structure (smiles),measurement,setting,value
O=C1C(N2CC2)=C(N2CC2)C(=O)c2ncncc21,MST,[1],9.5 days
same,MST,[2],9 days
same,MST,[3],9 days
same,MST,[4],10.4 days
same,Toxicity Survivors,[5],10
same,Toxicity Survivors,[6],10
same,T/C,[7],104%
same,Toxicity Survivors,[8],10
same,Toxicity Survivors,[9],10
same,Revertants/plate,[10],334
same,T/C,[11],109%
same,MST,[12],9.5 days
same,T/C,[13],100%
same,Toxicity Survivors,[14],10
same,T/C,[15],121%
same,Toxicity Survivors,[16],10
same,MST,[17],20.8 days
same,Toxicity Survivors,[18],9
same,Revertants/plate,[19],81
same,T/C,[20],109%
same,T/C,[21],110%
same,T/C,[22],105%
same,Toxicity Survivors,[23],10
same,Revertants/plate,[24],97
same,MST,[25],10.4 days
same,Toxicity Survivors,[26],10
same,Revertants/plate,[27],76
same,MST,[28],10.4 days
same,Toxicity Survivors,[29],10
same,T/C,[30],100%
same,Revertants/plate,[31],101
